Screening results from PubChem.
KCNQ1 act = potentiators or activators of KCNQ1 channel, primary screen, cell-based, thallium flux, high-throughput; CHO-K1 KCNQ1, thallium flux FluxOR fluorescence; hits give high values; B-score at 10 µM; hit rate 0.35% among 310,000; Potassium voltage-gated channel subfamily KQT member 1 (Homo sapiens), P51787; AID 2648, 2010;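 active means fluorescence ratio B-score, a plate-corrected score, at least three library SD, with initial intensity B-score within 5 SD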
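Doses: Single concentration per compound, DMSO matched to controls | Test system: KCNQ1-transfected CHO-K1 cells | Timing: 90 min dye loading and 20 min compound exposure, both at room temperature | Measured by: Kinetic FluxOR thallium fluorescence, 10-s 1-Hz baseline, 110-s post-stimulus read | Medium: Assay buffer with matched DMSO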
hERG rescue = hERG rescue from dofetilide block, primary screen, cell-based, CHO-hERG, FluxOR thallium flux, dofetilide IC70; Voltage-gated inwardly rectifying potassium channel KCNH2 (Homo sapiens), Q12809; activation (rescue from dofetilide block), less the hit threshold, % at 10 µM; dofetilide IC70 present; AID 1511, 2009; hit rate 0.51% among 310,000;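 active means activation above the mean of controls blocked by dofetilide plus 5 SD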;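 further: thallium influx through hERG after potassium depolarization seen as dye fluorescence rise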
Target sequence (Q12809 whole entry, looked up): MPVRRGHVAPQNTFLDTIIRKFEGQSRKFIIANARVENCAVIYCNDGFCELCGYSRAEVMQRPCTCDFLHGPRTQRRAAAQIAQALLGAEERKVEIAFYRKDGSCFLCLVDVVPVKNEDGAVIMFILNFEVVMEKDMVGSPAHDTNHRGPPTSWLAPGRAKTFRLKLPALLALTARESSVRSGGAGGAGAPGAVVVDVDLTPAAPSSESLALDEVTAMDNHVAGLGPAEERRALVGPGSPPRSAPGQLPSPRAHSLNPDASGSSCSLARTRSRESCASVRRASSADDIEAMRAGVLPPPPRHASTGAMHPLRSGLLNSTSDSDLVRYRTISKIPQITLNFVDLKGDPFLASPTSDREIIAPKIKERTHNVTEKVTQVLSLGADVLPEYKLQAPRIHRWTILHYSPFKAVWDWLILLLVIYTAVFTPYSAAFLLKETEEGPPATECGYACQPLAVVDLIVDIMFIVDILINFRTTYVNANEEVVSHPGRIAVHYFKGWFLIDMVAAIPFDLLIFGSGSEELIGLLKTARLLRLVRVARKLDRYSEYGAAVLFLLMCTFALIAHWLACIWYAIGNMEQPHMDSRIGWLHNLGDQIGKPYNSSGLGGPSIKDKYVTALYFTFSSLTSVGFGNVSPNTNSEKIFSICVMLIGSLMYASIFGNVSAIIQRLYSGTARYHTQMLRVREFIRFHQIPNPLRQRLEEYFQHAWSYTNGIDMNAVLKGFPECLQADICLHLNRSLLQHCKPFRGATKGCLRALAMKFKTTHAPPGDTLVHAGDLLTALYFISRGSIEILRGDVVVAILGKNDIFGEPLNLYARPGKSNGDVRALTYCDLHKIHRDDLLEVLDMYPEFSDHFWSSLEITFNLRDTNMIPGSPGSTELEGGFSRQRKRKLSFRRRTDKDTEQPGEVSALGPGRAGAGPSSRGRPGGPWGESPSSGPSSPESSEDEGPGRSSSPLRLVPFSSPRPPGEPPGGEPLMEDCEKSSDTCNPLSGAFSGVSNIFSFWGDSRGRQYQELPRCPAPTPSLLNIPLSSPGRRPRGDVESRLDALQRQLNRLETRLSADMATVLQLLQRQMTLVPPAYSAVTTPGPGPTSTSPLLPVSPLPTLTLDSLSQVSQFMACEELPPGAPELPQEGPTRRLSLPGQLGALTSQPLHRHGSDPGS
Kir21 block = inhibitors of mouse Kir2.1 inward-rectifier potassium channel. B-score at 10 µM. HEK293-Kir2.1, FluxOR thallium flux fluorescence; hits give low values. hit rate 0.85% among 310,000;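 active means fluorescence ratio B-score at or below minus 3 SD of library scores, with starting-brightness B-score within 2 SD, cut at about -4.2 in these data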;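 further: channel flux triggered by added potassium and thallium sulfate stimulus; B-score of peak minus minimum fluorescence over baseline after thallium stimulus; more negative B-score means stronger Kir2.1 block with less thallium influx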
KCNK3 block = human KCNK3 channel inhibitors, primary screen, CHO cells, FluxOR thallium flux, B-score; Potassium channel subfamily K member 3 (Homo sapiens), O14649; FluxOR fluorescence; hits give low values; B-score at 10 µM; hit rate 0.84% among 340,000; AID 602410, 2012;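 active means B-score under library mean minus 4 SD, starting fluorescence ratio at most library mean plus 5 SD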;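 further: more negative B-score means stronger inhibition of thallium flux through KCNK3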
KCNQ1 block = inhibitors of human KCNQ1 channel, primary screen, cell-based, thallium flux, high-throughput. AID 2642, 2010. B-score at 10 µM. CHO-K1 KCNQ1, FluxOR thallium flux fluorescence; hits give high values. hit rate 1.3% among 310,000;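 active means compounds whose thallium flux B-score, printed positive for inhibition, exceeds three library SD while starting fluorescence stays within three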;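 further: channel opened by potassium depolarization with thallium stimulus after 20 min compound exposure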
KCNK9 block = KCNK9 potassium channel inhibitors, primary screen, HEK293 cells, thallium flux; hit rate 1.2% among 310,000; AID 488922, 2010; Potassium channel subfamily K member 9 (Homo sapiens), Q9NPC2; B-score at 10 µM; FluxOR thallium flux fluorescence; hits give low values;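 active means ratio B-score over 3 SD below the library mean, with starting fluorescence within 5 SD of its mean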;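 further: negative B-score means less thallium flux so channel inhibition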
KCNK3 inh conf = retest of human KCNK3 channel inhibitors, confirmation, CHO cells, FluxOR thallium flux, triplicate; hit rate 99% among 2,400; ratio percent of control, % at 10 µM; shares compounds with KCNK3 block; FluxOR fluorescence; 0% buffer, 100% carvedilol maximal block;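 active means ratio percent of control, averaged over triplicates, above buffer control mean plus 5 SD, cut at about 64% in these data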;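 further: ratio is the fluorescence rise from min to max over baseline after thallium stimulus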
KCNK3 uninduced = thallium flux inhibition in non-induced cells, primary screen, counter-screen for KCNK3 inhibitor project, cell-based, non-induced KCNK3 line, FluxOR thallium, triplicate. shares compounds with KCNK3 block. thallium flux ratio (lower = more inhibition) at 10 µM. non-induced KCNK3 parental cells; hits give low values. hit rate 40% among 2,400;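 active means thallium flux ratio, averaged over three wells, more than 5 SD below the buffer control mean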;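 further: host cells are CHO cells without KCNK3 induction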
Of the large screens only hits and unclear results are named; the others gave an inactive call (follow-up assays come after a bar, where shown). An excerpt weighted towards active compounds, which were near 3.8% of everything screened.

Cc1ccc(-c2nc(NC(=O)c3cc(C(C)(C)C)nn3C)sc2C)cc1Cl	KCNK3 block -9.19, KCNQ1 block 10 | KCNK3 inh conf 96.3 | KCNK3 uninduced 0.143
CCN(CC)c1ccc(/C=N/NC(=O)c2nnn(-c3nonc3N)c2-c2ccc(C)cc2)cc1	none
COC(=O)C(C)Sc1nc2ccsc2c(=O)n1Cc1ccccc1 (stereo not given)	KCNK3 block -9.42 | KCNK3 inh conf 93.7 | KCNK3 uninduced inactive
COc1ccc(-c2ccc(/C=N/N3C(=O)C4C5C=CC(C6CC56)C4C3=O)o2)c([N+](=O)[O-])c1 (stereo not given)	none
N=C1C2=C3Sc4ccccc4N3CCCC2=NN1c1cccc(S(=O)(=O)O)c1	none
COc1ccc(OC)c(/C=C/C(=O)N2CCCc3ccccc32)c1	KCNK3 block -11.2 | KCNK3 inh conf 113.3 | KCNK3 uninduced inactive
COc1cccc(C(=O)NCCS(=O)(=O)NC(C)CCc2ccccc2)c1 (stereo not given)	none
CCc1nc(C)cn1S(=O)(=O)c1ccc(Br)cc1	none
O=c1cc(CN2CCc3ccccc32)c2ccc(O)cc2o1	none
CCOc1ccc(NC(=O)COc2ccc3c(c2)CCC3)cc1OC	none (no result: KCNQ1 act, hERG rescue, Kir21 block, KCNQ1 block, KCNK9 block)
O=C(COC(=O)/C=C/c1ccc([N+](=O)[O-])cc1)NCc1ccco1	none
Cc1cccc(C(CC(=O)NCc2ccco2)c2ccccc2)c1O (stereo not given)	KCNK3 block -9.03 | KCNK3 inh conf 110.3 | KCNK3 uninduced inactive
COc1ccc(NC(=S)N(CCc2c(C)[nH]c3ccc(C)cc23)Cc2cccnc2)cc1	KCNK3 block -12.1, KCNK9 block -6.87 | KCNK3 inh conf 96.3 | KCNK3 uninduced 0.153
COc1cc(NC(=O)c2ccccc2Cl)c2ncccc2c1	KCNK3 block -9.1 | KCNK3 inh conf 119 | KCNK3 uninduced 0.15
O=C(c1ccccc1)C1Oc2ccccc2C2CC(c3cccs3)=NN12 (stereo not given)	none
CN(C)Cc1c(O)ccc2[nH]cnc12	KCNK3 block -10 | KCNK3 inh conf 80 | KCNK3 uninduced inactive
O=C(c1cc(-c2cccc(Cl)c2)on1)N1CCCCCC1	KCNK3 block -10 | KCNK3 inh conf 114 | KCNK3 uninduced inactive
O=C(Nc1ccc(Oc2cccnc2)cc1)C1CCN(Cc2ccccc2)CC1	none
COc1ccccc1OCCn1cc(C(=O)c2ccco2)c2ccccc21	KCNK3 block -12, KCNK9 block -7.4 | KCNK3 inh conf 102 | KCNK3 uninduced inactive
Nc1nnc(SCC(=O)NNC(=O)c2ccccc2F)s1	none (no result: KCNQ1 act, hERG rescue, Kir21 block, KCNQ1 block, KCNK9 block)
Cc1ccccc1CC(=O)c1ccc(O)c(C)c1O	KCNK3 block -12.7 | KCNK3 inh conf 115.0 | KCNK3 uninduced 0.154
c1cnc(SCCCOc2ccc3ccccc3c2)nc1	KCNK3 block -10 | KCNK3 inh conf 114 | KCNK3 uninduced 0.14
CC1=C(C(=O)OC(C)C)C(c2ccc(C)o2)C(C(=O)OC(C)C)=C(C)N1	KCNK3 block -9.4 | KCNK3 inh conf 113 | KCNK3 uninduced 0.14
Cn1cccc1-c1nc2ccc(NC(=O)c3ccccc3)cc2[nH]1	KCNK3 block -11 | KCNK3 inh conf 103 | KCNK3 uninduced inactive
COC(=O)c1cn(CCOc2ccc(C)cc2)c2ccccc12	KCNK3 block -8.93 | KCNK3 inh conf 108.0 | KCNK3 uninduced inactive
COc1ccc(NC(=S)Nc2ccc(C)c(Cl)c2)cc1OC	none
O=S(=O)(c1ccc(N2CCC(c3ccc(Cl)cc3)=N2)cc1)N(CCO)CCO	none
O=C(CN1C(=O)c2ccccc2S1(=O)=O)Nc1ccccc1	none
COc1ccccc1NC(=O)C(C)N(C)Cc1ccc(Cl)s1 (stereo not given)	KCNK9 block -6.9 | KCNK3 inh conf 107 | KCNK3 uninduced 0.16
CC(C(=O)NCc1ccccc1)N1CCN(c2ccc(F)cc2)CC1 (stereo not given)	none
CCN1/C(=C\C(=S)Nc2ccccc2)Sc2ccccc21	KCNK3 block -9.82 | KCNK3 inh conf 110.3 | KCNK3 uninduced inactive
CCOC(=O)CN1C(=O)/C(=C/c2c(F)cccc2Cl)Oc2ccccc21	KCNK3 block -8.8, KCNQ1 block 6, KCNK9 block -7.8 | KCNK3 inh conf 123 | KCNK3 uninduced inactive
COc1ccc(CSCC(=O)NCCC(C)C)cc1	none
COc1ccc(NC(=O)c2c(C)nn(Cc3ccccc3)c2C)cc1S(=O)(=O)N(C)C	none
CC(C)(C)C(=O)O/N=C1\CCS(=O)(=O)c2sccc21	none
Cc1cccc(Nc2cc(C)c3c(O)cccc3n2)c1C	KCNK3 block -9.65 | KCNK3 inh conf 110.7 | KCNK3 uninduced inactive
Cc1ccc2c(CSc3nncn3C)cc(=O)oc2c1C	none
COc1ccc(C(=O)NC(=S)NCCc2ccccc2)cc1	none
Cc1ccc2oc(-c3cccc(NC(=O)c4ccc(Br)o4)c3)nc2c1	KCNK3 block -10.8 | KCNK3 inh conf 105.3 | KCNK3 uninduced inactive
CN(C)S(=O)(=O)c1cccc(NC(=O)COC(=O)c2cc(=O)c3ccccc3o2)c1	none
Cc1ccc2oc(=O)n(CCCOc3ccccc3C)c2c1	KCNK3 block -10.9 | KCNK3 inh conf 120.7 | KCNK3 uninduced 0.142
CSc1ccccc1C(=O)Nc1ccc(C)c(C)c1	KCNK3 block -8.9 | KCNK3 inh conf 87 | KCNK3 uninduced inactive
CC1CCN(C2CCN(S(=O)(=O)c3ccc(C(F)(F)F)cc3)CC2)CC1	none
C=CCn1c(Sc2ncc([N+](=O)[O-])s2)n[nH]c1=O	KCNK3 block -9.3, KCNQ1 block 7 | KCNK3 inh conf 144 | KCNK3 uninduced 0.083
O=C(c1ccco1)N1CCCC(N2CCN(c3ccccc3F)CC2)C1 (stereo not given)	none
